Test results as given in ChEMBL document CHEMBL4330069, “Boosting the efficacy of anti-MRSA β-lactam antibiotics via an easily accessible, non-cytotoxic and orally bioavailable FtsZ inhibitor” (Eur J Med Chem, 2019).
Values after ≈ are worked out from the molar mass of the structure shown.

How the values were obtained:
Format in all cases: functional
Staphylococcus aureus [1] = assay: Antibacterial activity against multidrug-resistant Staphylococcus aureus isolate 2728 by broth microdilution assay
In short: (§1)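 Broth microdilution MIC per CLSI guidelines against clinical MRSA isolates, for β-lactams and test compound alone and in combination. Compounds were dissolved in DMSO. Growth was read by eye, in duplicate. FIC index = FIC(compound) + FIC(drug); synergy defined as FIC index ≤0.5.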

Staphylococcus aureus [2] = assay: Synergistic antibacterial activity against multidrug-resistant Staphylococcus aureus isolate 3332 assessed as fractional Inhibitory concentration index in presence of amoxicillin by broth microdilution assay
Staphylococcus aureus [3] = assay: Antibacterial activity against multidrug-resistant Staphylococcus aureus isolate 2901 by broth microdilution assay; in short: as §1
Staphylococcus aureus [4] = assay: Synergistic antibacterial activity against multidrug-resistant Staphylococcus aureus isolate 358 in presence of cloxacillin by broth microdilution assay
Staphylococcus aureus [5] = assay: Synergistic antibacterial activity against multidrug-resistant Staphylococcus aureus isolate 757 in presence of methicillin by broth microdilution assay
Staphylococcus aureus [6] = assay: Synergistic antibacterial activity against multidrug-resistant Staphylococcus aureus isolate 2901 in presence of methicillin by broth microdilution assay
In short: (§2)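 CLSI broth microdilution on clinical MRSA isolates. MICs were measured for the β-lactam alone, the test agent alone and the two combined. Compounds were dissolved in DMSO, and growth inhibition was scored by eye. FIC index is the sum, over both agents, of MIC in combination divided by MIC alone. An FIC index ≤0.5 was taken as synergy.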

Staphylococcus aureus [7] = assay: Synergistic antibacterial activity against multidrug-resistant Staphylococcus aureus isolate 1749 in presence of cefuroxime by broth microdilution assay
In short: (§3)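 Clinical MRSA isolate panel; compound and β-lactam tested alone and in combination by CLSI broth microdilution, compounds dissolved in DMSO, growth inhibition scored by eye, run in duplicate. FIC index = FIC(compound) + FIC(drug), each the MIC in combination divided by the MIC alone; an index ≤ 0.5 was called synergy.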

Staphylococcus aureus [8] = assay: Synergistic antibacterial activity against multidrug-resistant Staphylococcus aureus isolate 3589 in presence of cloxacillin by broth microdilution assay
Staphylococcus aureus [9] = assay: Synergistic antibacterial activity against multidrug-resistant Staphylococcus aureus isolate 1402 assessed as fractional Inhibitory concentration index in presence of cloxacillin by broth microdilution assay
In short: (§4)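 CLSI broth microdilution run on clinical MRSA isolates with each β-lactam alone, the test agent alone, and the two combined; agents dissolved in DMSO. Growth inhibition was read by eye. FIC index = FIC(compound) + FIC(β-lactam), where each FIC is the MIC in combination divided by the MIC alone. An index ≤0.5 was taken as synergy.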

Staphylococcus aureus [10] = assay: Synergistic antibacterial activity against multidrug-resistant Staphylococcus aureus isolate 3332 in presence of amoxicillin by broth microdilution assay; in short: as §2
Staphylococcus aureus [11] = assay: Synergistic antibacterial activity against multidrug-resistant Staphylococcus aureus isolate 2919 in presence of amoxicillin by broth microdilution assay; in short: as §2
Staphylococcus aureus [12] = assay: Synergistic antibacterial activity against multidrug-resistant Staphylococcus aureus isolate 256 assessed as fractional Inhibitory concentration index in presence of meropenem by broth microdilution assay
Staphylococcus aureus [13] = assay: Synergistic antibacterial activity against multidrug-resistant Staphylococcus aureus isolate 3332 in presence of cefuroxime by broth microdilution assay; in short: as §2
Staphylococcus aureus [14] = assay: Antibacterial activity against multidrug-resistant Staphylococcus aureus isolate 2919 by broth microdilution assay; in short: as §1
Staphylococcus aureus [15] = assay: Synergistic antibacterial activity against multidrug-resistant Staphylococcus aureus isolate 2224 in presence of amoxicillin by broth microdilution assay; in short: as §3
Staphylococcus aureus [16] = assay: Synergistic antibacterial activity against multidrug-resistant Staphylococcus aureus isolate 2895 in presence of cefuroxime by broth microdilution assay; in short: as §2
Staphylococcus aureus [17] = assay: Synergistic antibacterial activity against multidrug-resistant Staphylococcus aureus isolate 3589 in presence of methicillin by broth microdilution assay
Staphylococcus aureus [18] = assay: Synergistic antibacterial activity against multidrug-resistant Staphylococcus aureus isolate 2224 in presence of cloxacillin by broth microdilution assay; in short: as §3
Staphylococcus aureus [19] = assay: Synergistic antibacterial activity against multidrug-resistant Staphylococcus aureus isolate 254 assessed as fractional Inhibitory concentration index in presence of cefuroxime by broth microdilution assay
Staphylococcus aureus [20] = assay: Synergistic antibacterial activity against multidrug-resistant Staphylococcus aureus isolate 2919 in presence of meropenem by broth microdilution assay; in short: as §2
Staphylococcus aureus [21] = assay: Synergistic antibacterial activity against multidrug-resistant Staphylococcus aureus isolate 3267 assessed as fractional Inhibitory concentration index in presence of methicillin by broth microdilution assay
Staphylococcus aureus [22] = assay: Synergistic antibacterial activity against multidrug-resistant Staphylococcus aureus isolate 1344 assessed as fractional Inhibitory concentration index in presence of meropenem by broth microdilution assay; in short: as §4
Staphylococcus aureus [23] = assay: Synergistic antibacterial activity against multidrug-resistant Staphylococcus aureus isolate 3411 assessed as fractional Inhibitory concentration index in presence of amoxicillin by broth microdilution assay
Staphylococcus aureus [24] = assay: Antibacterial activity against multidrug-resistant Staphylococcus aureus isolate 200 by broth microdilution assay; in short: as §1
Staphylococcus aureus [25] = assay: Synergistic antibacterial activity against multidrug-resistant Staphylococcus aureus isolate 200 in presence of amoxicillin by broth microdilution assay; in short: as §3
Staphylococcus aureus [26] = assay: Synergistic antibacterial activity against multidrug-resistant Staphylococcus aureus isolate 417 in presence of cefuroxime by broth microdilution assay
Staphylococcus aureus [27] = assay: Synergistic antibacterial activity against multidrug-resistant Staphylococcus aureus isolate 417 assessed as fractional Inhibitory concentration index in presence of meropenem by broth microdilution assay
Staphylococcus aureus [28] = assay: Synergistic antibacterial activity against multidrug-resistant Staphylococcus aureus isolate 1717 in presence of cefuroxime by broth microdilution assay; in short: as §3
Staphylococcus aureus [29] = assay: Synergistic antibacterial activity against multidrug-resistant Staphylococcus aureus isolate 1749 in presence of cloxacillin by broth microdilution assay; in short: as §3
Staphylococcus aureus [30] = assay: Synergistic antibacterial activity against multidrug-resistant Staphylococcus aureus isolate 3580 assessed as fractional Inhibitory concentration index in presence of amoxicillin by broth microdilution assay
Staphylococcus aureus [31] = assay: Antibacterial activity against multidrug-resistant Staphylococcus aureus isolate 2516 by broth microdilution assay; in short: as §1
Staphylococcus aureus [32] = assay: Synergistic antibacterial activity against multidrug-resistant Staphylococcus aureus isolate 1749 assessed as fractional Inhibitory concentration index in presence of cloxacillin by broth microdilution assay; in short: as §4
Staphylococcus aureus [33] = assay: Antibacterial activity against multidrug-resistant Staphylococcus aureus isolate 1136 by broth microdilution assay; in short: as §1
Staphylococcus aureus [34] = assay: Synergistic antibacterial activity against multidrug-resistant Staphylococcus aureus isolate 2516 in presence of meropenem by broth microdilution assay; in short: as §2
Staphylococcus aureus [35] = assay: Synergistic antibacterial activity against multidrug-resistant Staphylococcus aureus isolate 85 in presence of meropenem by broth microdilution assay
Escherichia coli = assay: Antibacterial activity against Escherichia coli ATCC 25922 by broth microdilution assay
In short: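 Broth microdilution per CLSI guidelines; compounds dissolved in DMSO; single agents tested; growth inhibition read by eye; run in duplicate (table footnote states at least triplicates).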

Staphylococcus aureus [36] = assay: Synergistic antibacterial activity against multidrug-resistant Staphylococcus aureus isolate 3580 in presence of cloxacillin by broth microdilution assay
Staphylococcus aureus [37] = assay: Synergistic antibacterial activity against multidrug-resistant Staphylococcus aureus isolate 231 assessed as fractional Inhibitory concentration index in presence of meropenem by broth microdilution assay; in short: as §4
Staphylococcus aureus [38] = assay: Synergistic antibacterial activity against multidrug-resistant Staphylococcus aureus isolate 2224 assessed as fractional Inhibitory concentration index in presence of amoxicillin by broth microdilution assay; in short: as §4

CCCCCCCCCNc1ccc(F)c(C(N)=O)c1F
MIC (Staphylococcus aureus [1]): 128 µg/mL (≈ 429 µM) | fractional inhibitory concentration index (FICI) (Staphylococcus aureus [2]): 0.6 | MIC (Staphylococcus aureus [3]): 512 µg/mL (≈ 1720 µM) | MIC (Staphylococcus aureus [4]): 1 µg/mL | MIC (Staphylococcus aureus [5]): 4 µg/mL | MIC (Staphylococcus aureus [6]): 2 µg/mL | MIC (Staphylococcus aureus [7]): 2 µg/mL | MIC (Staphylococcus aureus [8]): 2 µg/mL | fractional inhibitory concentration index (FICI) (Staphylococcus aureus [9]): 0.8 | MIC (Staphylococcus aureus [10]): 8 µg/mL | MIC (Staphylococcus aureus [11]): 8 µg/mL | fractional inhibitory concentration index (FICI) (Staphylococcus aureus [12]): 4 | MIC (Staphylococcus aureus [13]): 2 µg/mL | MIC (Staphylococcus aureus [14]): 16 µg/mL (≈ 53.6 µM) | MIC (Staphylococcus aureus [15]): 64 µg/mL | MIC (Staphylococcus aureus [16]): 4 µg/mL | MIC (Staphylococcus aureus [17]): 4 µg/mL | MIC (Staphylococcus aureus [18]): 2 µg/mL | fractional inhibitory concentration index (FICI) (Staphylococcus aureus [19]): 0.3 | MIC (Staphylococcus aureus [20]): 4 µg/mL | fractional inhibitory concentration index (FICI) (Staphylococcus aureus [21]): 0.1 | fractional inhibitory concentration index (FICI) (Staphylococcus aureus [22]): 2 | fractional inhibitory concentration index (FICI) (Staphylococcus aureus [23]): 2 | MIC (Staphylococcus aureus [24]): 1020 µg/mL (≈ 3430 µM) | MIC (Staphylococcus aureus [25]): 8 µg/mL | MIC (Staphylococcus aureus [26]): 2 µg/mL | fractional inhibitory concentration index (FICI) (Staphylococcus aureus [27]): 0.2 | MIC (Staphylococcus aureus [28]): 2 µg/mL | MIC (Staphylococcus aureus [29]): 0.5 µg/mL | fractional inhibitory concentration index (FICI) (Staphylococcus aureus [30]): 0.3 | MIC (Staphylococcus aureus [31]): 32 µg/mL (≈ 107 µM) | fractional inhibitory concentration index (FICI) (Staphylococcus aureus [32]): 1.3 | MIC (Staphylococcus aureus [33]): 16 µg/mL (≈ 53.6 µM) | MIC (Staphylococcus aureus [34]): 4 µg/mL | MIC (Staphylococcus aureus [35]): 8 µg/mL | MIC (Escherichia coli): > 64 µg/mL | MIC (Staphylococcus aureus [36]): 1 µg/mL | fractional inhibitory concentration index (FICI) (Staphylococcus aureus [37]): 0.6 | fractional inhibitory concentration index (FICI) (Staphylococcus aureus [38]): 0.2
